Consider one compound from ChEMBL document CHEMBL4425108, “A Selective and Slowly Reversible Inhibitor of l-Type Amino Acid Transporter 1 (LAT1) Potentiates Antiproliferative Drug Efficacy in Cancer Cells” (J Med Chem, 2016).

Activity calls are given as the source filed them. The calls are words filed in the database; no cut-off is given here.

For series [1], the target named is T1, Large neutral amino acids transporter small subunit 1 (Homo sapiens, UniProt Q01650). Put plainly: Inhibition of LAT1 in human MCF7 cells assessed as potentiation of cisplatin-induced antiproliferative activity by measuring reduction in cell viability at 25 uM measured after 72 hrs by resazurin dye-based fluorimetric analysis. In a few lines:
(§1)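 MCF-7 cells seeded 2 × 10^4/well on collagen-coated plates, treated one day later in growth medium with inhibitor (25 or 100 µM) plus bestatin or cisplatin (100 µM) for up to 3 days. Viability read daily by resazurin fluorescence (ex 560/em 590 nm). Viability is treated relative to untreated control. Mean ± SD, n=3.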
(Alamar Blue is a resazurin reagent that responds to reducing activity.)

A short description of series [2]: Plasma concentration in mouse at 23 umol/kg, ip measured after 10 mins. In kind it is ADME, organism-based.
In series [3] the target is T1, Large neutral amino acids transporter small subunit 1. As to the kind of experiment: Binding affinity to LAT1 in human MCF7 cells at 100 uM after 30 mins by HPLC analysis. It counts as cell-based. In a few lines: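 MCF-7 cells given 25-400 µM compound in pre-warmed HBSS (pH 7.4) at 37 °C for 30 min, washed three times with ice-cold HBSS, lysed in 0.1 M NaOH. Lysate quantified by HPLC-UV against a standard curve spiked into cell lysate. Amount normalised to protein (Bio-Rad assay, nmol/mg protein). n=3.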

Series [4] shares this target. As to the kind of experiment: Inhibition of LAT1 in human MCF7 cells assessed as potentiation of bestatin-induced antiproliferative activity by measuring reduction in cell viability at 25 uM measured after 72 hrs by resazurin dye-based fluorimetric analysis. The essentials: as §1
Series [5] is described as follows: fCmax in mouse brain at 23 umol/kg, ip administered as bolus by LC-MS analysis. The following applies: in vivo. It counts as ADME, organism-based. The essentials:
(§2)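 Male mice (25 ± 5 g) dosed i.p. as a bolus at 23 µmol/kg in DMSO/hydroxypropyl-β-cyclodextrin/saline vehicle, sampled at time points 10–480 min; plasma and tissue homogenates (1:3 water) analysed by LC-MS. […] Mean ± SEM.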

Series [6] can be described thus: Plasma concentration in mouse at 23 umol/kg, ip measured after 180 mins. It counts as ADME, organism-based.
Series [7] in a line: Unbound AUC (0 to 480 mins) in mouse brain at 23 umol/kg, ip administered as bolus by LC-MS analysis. It counts as ADME, organism-based. The following applies: in vivo. In a few lines: as §2
In a further series the test system is MCF7. As to the kind of experiment: Antiproliferative activity against human MCF7 cells assessed as reduction in cell viability at 25 uM measured after 24 hrs by resazurin dye-based fluorimetric analysis. In kind it is functional. In a few lines: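 MCF-7 cells were seeded at 2 × 10^4 cells/well on collagen-coated plates and treated one day later. Agents were given alone or combined (25 or 100 µM with 100 µM partner drug) in growth medium for 3 days. Viability was read daily by resazurin fluorescence (ex 560/em 590 nm) and expressed relative to untreated controls.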

A short description of series [8]: Unbound AUC (0 to 480 mins) in mouse heart at 23 umol/kg, ip administered as bolus by LC-MS analysis. It counts as ADME, organism-based. The following applies: in vivo. The essentials: as §2
Series [9] concerns the target T2, Large neutral amino acids transporter small subunit 2 (Homo sapiens) (UniProt Q9UHI5).
T2 sequence (whole entry): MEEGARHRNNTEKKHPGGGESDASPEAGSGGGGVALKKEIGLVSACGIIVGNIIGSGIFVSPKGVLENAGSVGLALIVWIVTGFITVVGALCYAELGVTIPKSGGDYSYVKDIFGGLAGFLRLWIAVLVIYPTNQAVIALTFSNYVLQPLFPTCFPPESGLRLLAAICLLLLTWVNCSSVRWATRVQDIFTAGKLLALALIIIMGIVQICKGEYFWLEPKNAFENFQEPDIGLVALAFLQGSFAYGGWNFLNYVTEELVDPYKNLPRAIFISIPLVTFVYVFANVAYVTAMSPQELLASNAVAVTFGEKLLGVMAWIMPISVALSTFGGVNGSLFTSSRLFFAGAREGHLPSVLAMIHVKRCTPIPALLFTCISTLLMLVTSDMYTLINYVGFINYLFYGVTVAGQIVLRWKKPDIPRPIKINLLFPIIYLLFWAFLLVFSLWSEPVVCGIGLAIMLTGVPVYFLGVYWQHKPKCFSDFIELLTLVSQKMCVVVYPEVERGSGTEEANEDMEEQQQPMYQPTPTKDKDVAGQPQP
As to the kind of experiment: Competitive inhibition of [14C]-L-alanine uptake at LAT2 in human MCF7 cells at 25 uM preincubated for 5 mins followed by addition of substrate measured during 5 mins by liquid scintillation counting. It counts as cell-based.

T1 sequence (Q01650 whole entry): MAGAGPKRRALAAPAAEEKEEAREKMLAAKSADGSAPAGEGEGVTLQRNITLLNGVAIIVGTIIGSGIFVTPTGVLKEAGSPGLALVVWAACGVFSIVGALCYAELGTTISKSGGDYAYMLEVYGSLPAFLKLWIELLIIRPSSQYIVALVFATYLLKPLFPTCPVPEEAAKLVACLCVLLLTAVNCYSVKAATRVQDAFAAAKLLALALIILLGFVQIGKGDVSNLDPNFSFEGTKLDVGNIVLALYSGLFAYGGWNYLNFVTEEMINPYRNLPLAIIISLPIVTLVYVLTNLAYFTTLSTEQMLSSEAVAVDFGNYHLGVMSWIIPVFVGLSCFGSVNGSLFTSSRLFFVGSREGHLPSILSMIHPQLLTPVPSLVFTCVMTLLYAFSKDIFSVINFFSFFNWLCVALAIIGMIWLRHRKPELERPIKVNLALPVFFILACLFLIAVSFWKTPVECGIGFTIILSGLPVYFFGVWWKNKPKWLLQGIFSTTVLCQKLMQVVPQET

`CNC(=O)COc1ccc(-c2c(C#N)c(NC(=O)c3cccc(C[C@H](N)C(=O)O)c3)n3c(nc4ccccc43)c2C#N)cc1`: the Activity in series [1] stood at 49.7%; in series [4], 52.6%; in the series on MCF7, 13.9%. Also, in series [2], the concentration at 10 min was 20 µM. For the same compound, the outcome in [3] was Active. The fCmax in series [5] worked out at 0.02 nmol/g. For the same compound, the concentration at 3 h in [6] was found to be 0.23 µM. For the same compound, the fAUC in series [7] was determined as 0.1 nmol/g/min; in series [8], 4 nmol/g/min. For the same compound, the inhibition entry in [9] was “inactive”.
